Measurements from ChEMBL document CHEMBL1148018, “Discovery and SAR development of thienopyridones: a class of small molecule AMPK activators” (Bioorg Med Chem Lett, 2007).
Active and inactive are the calls of the source. No cut-off for these calls is given here.

Legend:
[1] = (§1) Activation of AMPK in rat liver assessed as SAMS peptide phosphorylation; assay type: functional, tissue-based
Summary of the method: (§2)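 Kinase activity is read as phosphorylation of the SAMS peptide substrate. Substrate concentration is 20 in standard assays and 100 in additivity assays.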

Rattus norvegicus = species: Rattus norvegicus; experiment: as §1; assay type: functional, tissue-based; summary of the method: as §2

Structure (SMILES) | EC50 [1] [µM] | Activity (Rattus norvegicus)
N#Cc1c(O)c2c(-c3ccccc3)c(Br)sc2[nH]c1=O | 5.8 | –
Cn1c(=O)c(C#N)c(O)c2c(-c3ccc(Br)cc3)c(F)sc21 | – | inactive
Cn1c(=O)c(C#N)c(N)c2c(-c3ccc(Br)cc3)csc21 | – | inactive
CN(C)c1c(O)c2c(-c3ccccc3)csc2[nH]c1=O | – | inactive
N#Cc1c(O)c2c(-c3ccccc3)c([N+](=O)[O-])sc2[nH]c1=O | – | inactive
Cn1c(=O)c(C#N)c(O)c2c(-c3ccccc3)csc21 | – | inactive
O=c1[nH]c2scc(-c3ccccc3)c2c(O)c1-c1ccccc1 | – | inactive
N#Cc1c(O)c2c(-c3ccc(F)cc3)c(Br)sc2[nH]c1=O | 10 | –
N#Cc1c(O)c2c(-c3ccccc3)c(-c3ccccc3O)sc2[nH]c1=O | – | inactive
O=c1cc(O)c2c(-c3ccccc3)csc2[nH]1 | – | inactive
N#Cc1c(O)c2c(-c3ccc(O)cc3)c(Cl)sc2[nH]c1=O | 2 | –
C=CCc1ccc(-c2csc3[nH]c(=O)c(C#N)c(O)c23)cc1 | 40 | –
COc1c(C#N)c(=O)[nH]c2scc(-c3ccccc3)c12 | – | inactive
N#Cc1c(O)c2c(-c3ccc4c(c3)OCO4)csc2[nH]c1=O | 20 | –
Cn1c(=O)c(C#N)c(O)c2c(-c3ccc(Cl)cc3)csc21 | – | inactive

Second part, led by results:

EC50 [1] [µM] | Structure (SMILES) | Activity (Rattus norvegicus)
183 | O=c1[nH]c2scc(-c3ccccc3)c2c(O)c1-c1cccs1 | –
72 | N#Cc1c(O)c2c(-c3ccc(Br)cc3)csc2[nH]c1=O | –
180 | COc1cccc(-c2c(O)c3c(-c4ccccc4)csc3[nH]c2=O)c1 | –
38 | N#Cc1c(O)c2c(-c3cccc(O)c3)csc2[nH]c1=O | –
84 | N#Cc1c(O)c2c(-c3ccc(F)cc3)csc2[nH]c1=O | –
175 | COC(=O)c1c(O)c2c(-c3ccccc3)csc2[nH]c1=O | –
81 | N#Cc1c(O)c2c(-c3ccc(Cl)cc3)csc2[nH]c1=O | –
20 | N#Cc1c(O)c2c(-c3ccc(O)cc3)csc2[nH]c1=O | –
3.7 | N#Cc1c(O)c2c(-c3ccccc3)c(Cl)sc2[nH]c1=O | –
38 | N#Cc1c(O)c2c(-c3ccccc3)csc2[nH]c1=O | –
55 | COC(=O)c1ccc(-c2csc3[nH]c(=O)c(C#N)c(O)c23)cc1 | –
8 | COCOc1ccc(-c2csc3[nH]c(=O)c(C#N)c(O)c23)cc1 | –
88 | O=c1[nH]c2scc(-c3ccccc3)c2c(O)c1Cl | –
